A selection: hits, their analogues and other compounds. The true share with any hit is near 1.6%.
ADAM10 inh = inhibitors of human ADAM10; O14672; recombinant ADAM10, EDANS/DABCYL FRET peptide cleavage, 3 h; inhibition, % at 7 µM; hit rate 0.62% among 370,000; AID 720582;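 active = inhibition above a per-campaign cutoff equal to the mean of compounds falling between control-based bounds plus 3 SD, cut at about 20% in these data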
Target sequence (O14672 214-748 limits assumed): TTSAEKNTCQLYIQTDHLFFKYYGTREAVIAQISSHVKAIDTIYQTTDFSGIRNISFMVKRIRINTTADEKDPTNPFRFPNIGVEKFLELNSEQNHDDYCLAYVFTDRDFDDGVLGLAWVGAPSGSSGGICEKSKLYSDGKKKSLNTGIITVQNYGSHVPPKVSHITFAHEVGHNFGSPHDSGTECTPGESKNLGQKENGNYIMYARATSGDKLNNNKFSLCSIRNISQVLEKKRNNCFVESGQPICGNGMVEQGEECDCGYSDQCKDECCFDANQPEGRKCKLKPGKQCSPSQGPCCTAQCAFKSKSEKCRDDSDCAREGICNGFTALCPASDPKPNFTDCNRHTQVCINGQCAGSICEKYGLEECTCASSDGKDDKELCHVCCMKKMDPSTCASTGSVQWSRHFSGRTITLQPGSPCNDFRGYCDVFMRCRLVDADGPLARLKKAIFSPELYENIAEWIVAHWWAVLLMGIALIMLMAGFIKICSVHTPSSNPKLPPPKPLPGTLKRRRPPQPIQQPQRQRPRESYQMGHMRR
DDE Tn6 FP inh = DD(E)-Tn6 binding inhibition, primary FP screen; P02675; Fibrin DD(E) TRITC-Tn6 fluorescence polarization displacement; inhibition, % at 8.3 µM; hit rate 0.21% among 370,000;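 active = inhibition above a per-campaign cutoff: mean of compounds within control limits plus 3 SD, cut at about 15% in these data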
DDE Tn7 FP inh = inhibitors of Tn7 peptide binding to human fibrin DD(E) | FP displacement of FITC-Tn7 peptide from fibrin DD(E); 0% = median of compound wells per plate | inhibition, % at 8.3 µM | hit rate 0.13% among 370,000;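 active = inhibition above the mean of compounds falling within the control limits plus 3 SD of them, cut at about 14% in these data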
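Test system: human clot-derived fibrin DD(E) complex / Quantity: 2 µM final DD(E) protein / Incubation: 10 min plus 3 h, room temperature / Measured by: fluorescence polarization / Benchmarks: high control of 10 µM Aha-Tn7 peptide / Replicates: singlicate testing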
ADAM17 inh = inhibitors of human ADAM17; recombinant ADAM17, EDANS/DABCYL FRET peptide cleavage; inhibition, % at 6.95 µM; hit rate 0.83% among 370,000; AID 720648;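 active = inhibition above the mean of compounds lying between control limits plus 3 SD, set per campaign, cut at about 8.5% in these data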
MT1-MMP act inh = blocks activation of human MT1-MMP | P50281 | GFP/RFP ratio change, % at 20 µM | hit rate 0.061% among 360,000 | HT1080 RFP-PRO-GFP cells, GFP/RFP ratio fluorescence, overnight; percent of plate control window, DMSO zero | AID 651647;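 active = GFP/RFP ratio change of at least 30% with cell ATP level not reduced by more than half and red fluorescence within 50% of control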
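Assay system: RFP-PRO-GFP reporter HT1080 cells; read-out basis: GFP/RFP fluorescence ratio; benchmarks: DMSO wells and RFP-L50D-GFP cells; doses: 20 µM single dose, 1% DMSO; schedule: overnight cell settling, then overnight compound exposure, 37 °C, 5% CO2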
ADAM10 confirm = confirmation of inhibitors of human ADAM10; shares compounds with ADAM10 inh; ADAM10 QFRET peptide cleavage, EDANS fluorescence; inhibition, % at 6.95 µM; hit rate 1% among 2,100;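 active = inhibition above about 20% chosen separately for each screening run, limit read from the data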
ADAM17 ctr = ADAM17 inhibition, counter-screen for ADAM10 exosite hits. shares compounds with ADAM10 inh. ADAM17 QFRET peptide cleavage, EDANS fluorescence. inhibition, % at 6.95 µM. hit rate 0.5% among 2,100;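 active = mean triplicate inhibition above the solvent-only control wells' mean plus 3 SD, cut at about 12% in these data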
A number is an active result; 0 = inactive; - = not tested or not shown.

SMILES	ADAM10 inh	DDE Tn6 FP inh	DDE Tn7 FP inh	ADAM17 inh	MT1-MMP act inh	ADAM10 confirm	ADAM17 ctr
CCOC(=O)[C@]12CCCCC/C=C\1N(CCc1ccc(Cl)cc1)C(=O)[C@H]2CC(=O)N1CCC(c2ccccc2)CC1	0	0	0	0	-	-	-
Nc1[nH]c(C(=O)c2ccccc2)c(-c2ccc(F)cc2)c1C(=O)NCCc1c[nH]c2ccccc12	0	0	0	0	0	-	-
C=CCn1c(COc2ccc(Cl)cc2)nnc1SCC(=O)c1ccccc1	0	0	0	0	-	-	-
CCOC(=O)/C(C)=N/NC(=O)c1ccc([N+](=O)[O-])cc1	0	0	0	0	0	-	-
C[C@H]1CN([C@@H](C)CO)C(=O)c2cc(NC(=O)NC3CCCCC3)ccc2O[C@H]1CN(C)C(=O)Nc1ccc(C(F)(F)F)cc1	0	0	0	0	0	-	-
O=C(NCCc1ccccc1)c1oc2ccccc2c1COc1ccccc1	20	0	0	0	0	0	0
CCCCN1CC(COCc2ccccc2)Oc2cccc(Sc3ccc(OC)c(OC)c3)c2S1(=O)=O (configuration not stated)	0	0	0	0	-	-	-
Cc1nn(C)cc1CNC(=O)Nc1ccc(Br)cc1Cl	85.3	0	0	0	0	0	0
CCCCNC(=O)COn1nnc2ccc(S(=O)(=O)N3CCOCC3)cc21	0	0	0	0	0	-	-
CC1(C(=O)N2CCC(Oc3cccnc3)CC2)CC1	0	0	0	0	-	-	-
CC1(C)SC(=S)N(/N=C/c2ccccc2)C1N(O)C(=O)Nc1ccc([N+](=O)[O-])cc1 (configuration not stated)	22.2	0	0	0	0	0	0
C[C@@H]1CCCCO[C@H](CN(C)C(=O)Nc2ccc(F)cc2)[C@@H](C)CN([C@H](C)CO)C(=O)c2cc(NC(=O)c3ccccc3)ccc2O1	23	0	0	0	0	0	0
COC(=O)CN1C(=S)N(c2ccc(F)cc2)C(=O)C1CC(=O)Nc1ccc(F)cc1 (configuration not stated)	0	0	0	0	0	-	-
COc1cccc(NC(=O)CN2C(=O)CSc3ccc(S(=O)(=O)N4CCC(C)CC4)cc32)c1	20.6	0	0	0	0	0	0
Cc1ccc(SCCNC(=O)c2ccc(C)c(S(=O)(=O)Nc3ccccc3C)c2)cc1	20.7	0	0	0	0	0	0
COC(=O)[C@]12C[C@H](CC(=O)NCC3CCCCC3)C(=O)N(CCC3=CCCCC3)C1=C[C@H](C(C)(C)C)O[C@@H]2C	0	0	0	0	-	-	-
C[C@H]1[C@@H]2C[C@@]3(O[C@H](c4ccccn4)N=C3C[C@@H]1c1ccccc1)N(Cc1ccncc1)C2=O	0	0	0	0	-	-	-
Cc1ccc(NC(=O)CN(C)C(=O)Cc2ccc(Cl)cc2Cl)cc1	30.0	0	0	0	0	0	0
CN(C)S(=O)(=O)Oc1cccc(C(=O)Nc2cccc(Cl)c2)c1	0	0	0	0	0	-	-
COC(=O)[C@]12C[C@H](CC(=O)NCc3ccccc3)C(=O)N(Cc3cccc4ccccc34)C1=C[C@H](C(C)C)O[C@@H]2C1CC1	22.6	0	0	0	-	0	0
COc1ccccc1NC(=O)CN(c1ccc(C23CC4CC(CC(C4)C2)C3)cc1)S(C)(=O)=O	22	0	0	0	0	0	0
C[C@@H]1CN([C@@H](C)CO)C(=O)CCCn2cc(nn2)CO[C@H]1CN(C)C(=O)CCC(F)(F)F	0	0	0	0	-	-	-
CCN(CC)c1ccc(NC(=O)CSc2nc3ccccc3c(=O)n2-c2ccc(C)cc2)cc1	38.4	0	0	0	-	0	0
COc1cccc(CNC(=O)c2cc3c(C)nc4ccccc4c3o2)c1	0	0	0	0	0	-	-
Cc1cccc(Oc2cc(NC(=O)Cn3cnc([N+](=O)[O-])n3)cc([N+](=O)[O-])c2)c1	28.0	0	0	0	0	0	0
SMILES	ADAM10 inh	DDE Tn6 FP inh	DDE Tn7 FP inh	ADAM17 inh	MT1-MMP act inh	ADAM10 confirm	ADAM17 ctr
N#Cc1nc(COc2ccccc2F)oc1NCCc1ccccc1	22.4	0	0	0	0	0	0
Cn1cc(C(=O)c2ccc(Cl)cc2Cl)cc1C(=O)N/N=C(\N)COc1ccc(Cl)cc1Cl	29.6	0	0	19.9	0	0	0
Cc1ccc2nc(CN(C)C(=O)[C@@H](Cc3ccccc3)NC(=O)[C@H]3O[C@@H](n4cnc(C(N)=O)n4)[C@H](O)[C@@H]3O)[nH]c2c1	0	0	0	0	-	-	-
COc1ccc(OC)c(CNS(=O)(=O)c2ccccc2Br)c1	0	0	0	0	-	-	-
O=C(NCc1ccc(OC(F)(F)F)cc1)c1cc(-c2ccccc2)nn1CC1CC(c2cccnc2)=NO1 (configuration not stated)	20.1	0	0	0	0	0	0
COc1ccccc1CNC(=O)c1ccc(-c2ccccc2Cl)o1	21.4	0	0	12.4	0	0	0
C#CCN(C[C@@H]1[C@@H](OC(=O)NCc2ccccc2F)[C@@H](OC(=O)NCc2ccccc2F)Cn2c(=O)n(CCCCCC)c(=O)n21)S(=O)(=O)c1ccc(C)cc1	0	0	0	0	0	-	-
Cc1ccc(N2CC(C(=O)Nc3nnc(SCC(N)=O)s3)CC2=O)cc1 (configuration not stated)	80.6	0	0	0	0	0	0
COCC#Cc1cnc2c(c1)C(=O)N([C@@H](C)CO)C[C@H](C)[C@H](CN(C)C(=O)c1ccc3c(c1)OCO3)O2	0	0	0	0	-	-	-
O=C(Nc1ccc(S(=O)(=O)N2CCCC2)cc1)Nc1ccc(F)cc1F	0	0	0	0	0	-	-
O=Cc1cscc1[B-](F)(F)F	0	0	0	0	-	-	-
O=C(CSc1nnc(-c2ccncc2)n1Cc1ccco1)Nc1nccs1	0	0	0	0	0	-	-
C[C@@]12C(=O)N(c3cccc(Cl)c3)C(=O)N1[C@@H]1c3ccccc3OC[C@@H]1[C@H]2c1ccccc1	0	0	0	0	0	-	-
Cc1ccc(NC(=S)Nc2ccc(F)cc2)c(C)c1	21	0	0	0	0	0	0
CC(C)(C)C1CCc2onc(C(=O)NCc3ccc(F)cc3)c2C1 (configuration not stated)	21.1	0	0	0	0	0	0
C=CCN(CC#Cc1ccccc1)CC1CC1	0	0	0	0	-	-	-
CCN(c1ccccc1)S(=O)(=O)c1ccc(Cl)c(NC(=O)COC(=O)c2ccc(O)cc2)c1	20.1	0	0	0	0	0	0

Bioassay records as filed in PubChem.
